From ChEMBL document CHEMBL4819040, “Limonoids from Guarea guidonia and Cedrela odorata: Heat Shock Protein 90 (Hsp90) Modulator Properties of Chisomicine D” (J Nat Prod, 2021)
Active and inactive are the calls of the source. The calls are words filed in the database; no cut-off is given here.

Legend:
[1] = target: T1, Heat shock protein HSP 90-alpha (Homo sapiens, UniProt P07900); test: Binding affinity to recombinant human HSP90alpha by surface plasmon resonance analysis
[2] = Cytotoxicity against human PBMC cells assessed as cell viability after 48 hrs by MTT assay; assay type: cell-based
In short: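 PBMCs isolated from healthy-donor buffy coats on Ficoll-Hypaque gradients, exposed to 30 μM or DMSO for 48 h. Viability read by MTT (absorbance 550 nm). Technical triplicates, repeated twice.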

U-937 [3] = test: Induction of cell cycle arrest in human U937 cells assessed as G1 phase cells at 20 uM incubated for 48 hrs PI staining based flow cytometric analysis (reference value: 60.8 %); assay type: functional
U-937 [4] = test: Induction of cell cycle arrest in human U937 cells assessed as decrease in cells at S phase at 20 uM incubated for 48 hrs PI staining based flow cytometric analysis (reference value: 23.6 %); assay type: functional; design: scale not given: the % may be the effect or the level left
U-937 [5] = test: Induction of cell cycle arrest in human U937 cells assessed as increase in cells at G2 phase at 20 uM incubated for 48 hrs PI staining based flow cytometric analysis (reference value: 11.1 %); assay type: functional
U-937 [6] = test: Induction of cell cycle arrest in human U937 cells assessed as phosphorylated CDC2 expression at 10 uM by Western blotting analysis (reference value: 1.07); assay type: functional
In short: (§1)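 U937 cells given vehicle (DMSO) or 10 or 20 μM. RIPA whole-cell lysates (protease/phosphatase inhibitors) resolved by SDS-PAGE, blotted to nitrocellulose, ECL detection. Targets: pro-caspase 3/caspase 3 or p-CDC2 (p34)/CDC2. Densitometry normalized. Duplicate experiments.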

U-937 [7] = test: Induction of cell cycle arrest in human U937 cells assessed as phosphorylated CDC2 expression at 20 uM by Western blotting analysis (reference value: 1.07); assay type: functional; in short: as §1
U-937 [8] = test: Induction of cell cycle arrest in human U937 cells assessed as CDC2 protein expression at 10 uM by Western blotting analysis (reference value: 1.22); assay type: functional; in short: as §1
U-937 [9] = test: Induction of cell cycle arrest in human U937 cells assessed as CDC2 protein expression at 20 uM by Western blotting analysis (reference value: 1.22); assay type: functional; in short: as §1
U-937 [10] = test: Induction of apoptosis in human U-937 cells assessed as viable cells at 20 uM after 48 hrs by AnnexinV-FITC/propidium iodide staining based flow cytometry (reference value: 82.7 %); assay type: functional; conditions: read-out: Activity
U-937 [11] = test: Induction of apoptosis in human U-937 cells assessed as early apoptotic cells at 20 uM after 48 hrs by AnnexinV-FITC/propidium iodide staining based flow cytometry (reference value: 4.90 %); assay type: functional
U-937 [12] = test: Induction of apoptosis in human U-937 cells assessed as late apoptotic cells at 20 uM after 48 hrs by AnnexinV-FITC/propidium iodide staining based flow cytometry (reference value: 12.4 %); assay type: functional
U-937 [13] = test: Induction of apoptosis in human U-937 cells assessed as necrotic cells at 20 uM after 48 hrs by AnnexinV-FITC/propidium iodide staining based flow cytometry (reference value: 0 %); assay type: functional
U-937 [14] = test: Induction of apoptosis in human U-937 cells assessed as cleavage of pro-caspase at 20 uM by Western blotting analysis; assay type: functional, cell-based; in short: as §1
[15] = target: T1, Heat shock protein HSP 90-alpha; test: Inhibition of HSP90alpha (unknown origin) at 10 to 20 uM; conditions: dose 10-20 µM
[16] = target: T1, Heat shock protein HSP 90-alpha; test: Effect on HSP90alpha in human U-937 cells assessed as p-JNK p54 protein level at 10 uM after 48 hrs by Western blot analysis (reference value: 2.22); assay type: cell-based; conditions: filed as modulator
In short: (§2)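 U937 cells (RPMI 1640, 10% FBS, 37 °C, 5% CO2) treated 48 h at 10, 20 or 30 μM, DMSO vehicle ≤0.3%. RIPA lysates, Bradford protein assay, SDS-PAGE, nitrocellulose, HRP secondary with ECL detection. GAPDH loading control, densitometry normalized. Run in duplicate.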

[17] = target: T1, Heat shock protein HSP 90-alpha; test: Effect on HSP90alpha in human U-937 cells assessed as JNK p54 protein level at 10 uM after 48 hrs by Western blot analysis (reference value: 2.45); assay type: cell-based; conditions: filed as modulator; in short: as §2
[18] = target: T1, Heat shock protein HSP 90-alpha; test: Effect on HSP90alpha in human U-937 cells assessed as p-JNK p46 protein level at 10 uM after 48 hrs by Western blot analysis (reference value: 1.06); assay type: cell-based; conditions: filed as modulator; in short: as §2
[19] = target: T1, Heat shock protein HSP 90-alpha; test: Effect on HSP90alpha in human U-937 cells assessed as p-JNK p46 protein level at 20 uM after 48 hrs by Western blot analysis (reference value: 1.06); assay type: cell-based; conditions: filed as modulator; in short: as §2
[20] = target: T1, Heat shock protein HSP 90-alpha; test: Effect on HSP90alpha in human U-937 cells assessed as p-JNK p46 protein level at 30 uM after 48 hrs by Western blot analysis (reference value: 1.06); assay type: cell-based; conditions: filed as modulator; in short: as §2
[21] = target: T1, Heat shock protein HSP 90-alpha; test: Effect on HSP90alpha in human U-937 cells assessed as JNK p46 protein level at 10 uM after 48 hrs by Western blot analysis (reference value: 1.22); assay type: cell-based; conditions: filed as modulator; in short: as §2
[22] = target: T1, Heat shock protein HSP 90-alpha; test: Effect on HSP90alpha in human U-937 cells assessed as JNK p46 protein level at 20 uM after 48 hrs by Western blot analysis (reference value: 1.22); assay type: cell-based; conditions: filed as modulator; in short: as §2
[23] = target: T1, Heat shock protein HSP 90-alpha; test: Effect on HSP90alpha in human U-937 cells assessed as JNK p46 protein level at 30 uM after 48 hrs by Western blot analysis (reference value: 1.22); assay type: cell-based; conditions: filed as modulator; in short: as §2
[24] = target: T1, Heat shock protein HSP 90-alpha; test: Effect on HSP90alpha in human U-937 cells assessed as p-ERK2 protein level at 10 uM after 48 hrs by Western blot analysis (reference value: 1.67); assay type: cell-based; conditions: filed as modulator; in short: as §2
[25] = target: T1, Heat shock protein HSP 90-alpha; test: Effect on HSP90alpha in human U-937 cells assessed as ERK2 protein level at 10 uM after 48 hrs by Western blot analysis (reference value: 0.69); assay type: cell-based; conditions: filed as modulator; in short: as §2
[26] = target: T1, Heat shock protein HSP 90-alpha; test: Effect on HSP90alpha in human U-937 cells assessed as ERK2 protein level at 20 uM after 48 hrs by Western blot analysis (reference value: 0.69); assay type: cell-based; conditions: filed as modulator; in short: as §2
[27] = target: T1, Heat shock protein HSP 90-alpha; test: Effect on HSP90alpha in human U-937 cells assessed as ERK2 protein level at 30 uM after 48 hrs by Western blot analysis (reference value: 0.69); assay type: cell-based; conditions: filed as modulator; in short: as §2
[28] = target: T1, Heat shock protein HSP 90-alpha; test: Effect on HSP90alpha in human U-937 cells assessed as HSP90 protein level at 10 uM after 48 hrs by Western blot analysis (reference value: 1.12); assay type: cell-based; conditions: filed as modulator; in short: as §2
[29] = target: T1, Heat shock protein HSP 90-alpha; test: Effect on HSP90alpha in human U-937 cells assessed as HSP90 protein level at 20 uM after 48 hrs by Western blot analysis (reference value: 1.12); assay type: cell-based; conditions: filed as modulator; in short: as §2
[30] = target: T1, Heat shock protein HSP 90-alpha; test: Effect on HSP90alpha in human U-937 cells assessed as HSP90 protein level at 30 uM after 48 hrs by Western blot analysis (reference value: 1.12); assay type: cell-based; conditions: filed as modulator; in short: as §2
[31] = target: T1, Heat shock protein HSP 90-alpha; test: Effect on HSP90alpha in human U-937 cells assessed as HSP70 protein level at 10 uM after 48 hrs by Western blot analysis (reference value: 0.83); assay type: cell-based; conditions: filed as modulator; in short: as §2
[32] = target: T1, Heat shock protein HSP 90-alpha; test: Effect on HSP90alpha in human U-937 cells assessed as HSP70 protein level at 20 uM after 48 hrs by Western blot analysis (reference value: 0.83); assay type: cell-based; conditions: filed as modulator; in short: as §2
[33] = target: T1, Heat shock protein HSP 90-alpha; test: Effect on HSP90alpha in human U-937 cells assessed as HSP70 protein level at 30 uM after 48 hrs by Western blot analysis (reference value: 0.83); assay type: cell-based; conditions: filed as modulator; in short: as §2

COC(=O)C[C@H](OC(C)=O)[C@]1(C)[C@H]2[C@@H](OC(C)=O)C[C@@]3(C)[C@H](c4ccoc4)OC(=O)[C@H]4O[C@]43[C@]2(C)[C@H](OC(C)=O)C[C@H]1C(C)(C)O
Kd [1]: Not Active

CC(=O)O[C@H]1C[C@@]2(C)[C@H](C3=CC(=O)O[C@@H]3O)OC(=O)[C@H]3O[C@]32[C@@]2(C)[C@H]1[C@@]1(C)[C@@H](OC(C)=O)CC(=O)OC(C)(C)[C@@H]1C[C@H]2OC(C)=O
Kd [1]: Not Active

CC(=O)O[C@H]1C[C@@]2(C)[C@H](c3ccoc3)OC(=O)[C@H]3O[C@]32[C@@]2(C)[C@H]1[C@@]1(C)[C@@H](OC(C)=O)CC(=O)OC(C)(C)[C@@H]1C[C@H]2OC(C)=O
Kd [1]: Not Active

C/C=C(\C)C(=O)O[C@@H]1/C=C\C2=C3CC(=O)O[C@@H](c4ccoc4)[C@]3(C)CC[C@]2(O)[C@]2(C)C(=O)C[C@@]1(C)[C@@H]2CC(=O)OC (relative stereo)
Kd [1]: Not Active

COC(=O)C[C@H]1C(C)(C)[C@H](OC(=O)C(O)C(C)C)[C@@H]2C=C3C4CC(=O)O[C@@H](c5ccoc5)[C@]4(C)CC[C@@H]3[C@@]1(C)C2=O (stereo partly specified)
Kd [1]: Not Active

COC(=O)C[C@H]1C(C)(C)[C@H](O)[C@@H]2CC3=C4CC(=O)O[C@@H](c5ccoc5)[C@]4(C)CC[C@@H]3[C@@]1(C)C2=O [PROCERANOLIDE]
Kd [1]: Not Active

C=C(C)C(=O)O[C@@H]1/C=C\[C@]2(O)C3=CC(=O)O[C@@H](c4ccoc4)[C@]3(C)CC[C@]2(O)[C@]2(C)C(=O)C[C@@]1(C)[C@@H]2CC(=O)OC
Kd [1]: Not Active

C/C=C(\C)C(=O)O[C@@H]1/C=C\[C@]2(O)C3=CC(=O)O[C@@H](c4ccoc4)[C@]3(C)CC[C@]2(O)[C@]2(C)C(=O)C[C@@]1(C)[C@@H]2CC(=O)OC (relative stereo)
Activity [2]: Non-Toxic | Activity (U-937 [3]): 53.1% | Activity (U-937 [4]): 12.3% | Activity (U-937 [5]): 16.7% | fold change (FC) (U-937 [6]): 0.84 | fold change (FC) (U-937 [7]): 1.09 | fold change (FC) (U-937 [8]): 1.18 | fold change (FC) (U-937 [9]): 0.58 | viability at 20 µM (U-937 [10]): 63.1% | Activity (U-937 [11]): 8.62% | Activity (U-937 [12]): 28.3% | Activity (U-937 [13]): 0% | Activity (U-937 [14]): Active | inhibition [15]: inactive | fold change (FC) [16]: 1.45 | fold change (FC) [17]: 1.18 | fold change (FC) [18]: 0.97 | fold change (FC) [19]: 1.01 | fold change (FC) [20]: 0.95 | fold change (FC) [21]: 1.13 | fold change (FC) [22]: 0.92 | fold change (FC) [23]: 0.65 | fold change (FC) [24]: 2.12 | fold change (FC) [25]: 1.17 | fold change (FC) [26]: 1.17 | fold change (FC) [27]: 1.03 | fold change (FC) [28]: 1.21 | fold change (FC) [29]: 0.82 | fold change (FC) [30]: 0.93 | fold change (FC) [31]: 1.3 | fold change (FC) [32]: 0.91 | fold change (FC) [33]: 1

CC(=O)O[C@H]1C[C@@]2(C)[C@H](C3=CC(=O)O[C@@H]3O)OC(=O)[C@H]3O[C@]32[C@@]2(C)[C@H]1[C@@]1(C)C=CC(=O)OC(C)(C)[C@@H]1C[C@H]2OC(C)=O
Kd [1]: Not Active

CC(=O)O[C@H]1CC(=O)OC(C)(C)[C@@H]2C[C@@H](OC(C)=O)[C@@]3(C)C4=CC[C@@H](C(O)(CO)CCO)[C@]4(C)CC[C@@H]3[C@@]12C (stereo partly specified)
Kd [1]: Not Active
